pIC50: −log10 of the molar value. Values after ≈ are worked out from the molar mass of the structure shown.
What was measured:
[1] = molecular target: T1, Inhibitor of nuclear factor kappa-B kinase subunit beta (Homo sapiens, UniProt O14920); test: Inhibition of IKK-beta
T1 sequence (O14920 whole entry): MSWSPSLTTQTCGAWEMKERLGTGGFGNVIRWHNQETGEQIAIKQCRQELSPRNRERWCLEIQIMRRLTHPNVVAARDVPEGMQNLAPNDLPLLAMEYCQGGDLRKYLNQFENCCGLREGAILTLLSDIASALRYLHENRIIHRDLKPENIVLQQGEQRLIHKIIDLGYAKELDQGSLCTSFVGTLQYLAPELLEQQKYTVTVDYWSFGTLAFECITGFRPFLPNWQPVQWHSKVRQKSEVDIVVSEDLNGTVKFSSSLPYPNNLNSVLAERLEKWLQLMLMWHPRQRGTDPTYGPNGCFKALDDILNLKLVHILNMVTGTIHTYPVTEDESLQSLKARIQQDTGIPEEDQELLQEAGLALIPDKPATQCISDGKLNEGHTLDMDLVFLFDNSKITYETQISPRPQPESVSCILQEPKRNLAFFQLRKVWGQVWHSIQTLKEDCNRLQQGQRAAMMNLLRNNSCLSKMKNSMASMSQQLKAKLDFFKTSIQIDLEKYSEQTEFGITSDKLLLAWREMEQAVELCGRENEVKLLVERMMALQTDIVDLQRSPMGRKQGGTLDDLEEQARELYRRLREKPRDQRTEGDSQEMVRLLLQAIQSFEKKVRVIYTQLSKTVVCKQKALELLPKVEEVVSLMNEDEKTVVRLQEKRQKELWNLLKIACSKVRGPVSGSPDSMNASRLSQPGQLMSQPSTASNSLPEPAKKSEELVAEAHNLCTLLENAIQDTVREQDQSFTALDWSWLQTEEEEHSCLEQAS

[2] = molecular target: T2, Inhibitor of nuclear factor kappa-B kinase subunit alpha (Homo sapiens, UniProt O15111); test: Inhibition of IKK-alpha
T2 sequence (O15111 whole entry): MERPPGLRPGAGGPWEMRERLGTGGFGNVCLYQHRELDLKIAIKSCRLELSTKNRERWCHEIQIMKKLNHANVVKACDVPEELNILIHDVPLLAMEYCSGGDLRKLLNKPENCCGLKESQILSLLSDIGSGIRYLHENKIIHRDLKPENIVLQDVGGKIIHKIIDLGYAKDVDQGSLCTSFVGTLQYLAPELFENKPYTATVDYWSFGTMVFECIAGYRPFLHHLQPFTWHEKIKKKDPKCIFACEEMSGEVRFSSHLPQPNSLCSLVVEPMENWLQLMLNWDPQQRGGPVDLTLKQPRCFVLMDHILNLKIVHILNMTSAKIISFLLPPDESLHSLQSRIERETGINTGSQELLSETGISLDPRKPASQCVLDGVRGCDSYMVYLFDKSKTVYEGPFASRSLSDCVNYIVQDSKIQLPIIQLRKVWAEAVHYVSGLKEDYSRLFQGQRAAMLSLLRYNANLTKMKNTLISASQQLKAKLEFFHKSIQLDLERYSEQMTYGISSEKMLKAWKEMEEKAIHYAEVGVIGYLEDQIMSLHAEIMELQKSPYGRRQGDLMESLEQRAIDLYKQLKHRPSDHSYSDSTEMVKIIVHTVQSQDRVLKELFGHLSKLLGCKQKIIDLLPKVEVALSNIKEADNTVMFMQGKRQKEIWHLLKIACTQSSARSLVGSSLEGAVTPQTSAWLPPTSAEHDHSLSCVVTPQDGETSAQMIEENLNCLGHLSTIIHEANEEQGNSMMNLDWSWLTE
How it was run: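 Done the same way as the IKK-β TR-FRET assay but with 6-His-tagged full-length IKK-α. Buffer is 50 mM HEPES, 10 mM MgCl₂, 1 mM CHAPS pH 7.4, 1 mM DTT, 0.01% w/v BSA. GST-IκBα substrate 25 nM final, ATP 1 μM final, DMSO below 5% final. Error about ±0.3 log units.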

PBMC = test: Antiinflammatory activity in human PBMC assessed as inhibition of LPS-induced TNF-alpha production; format: functional, cell-based
How it was run: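 Human peripheral blood mononuclear cells stimulated with LPS. Read-out is inhibition of TNF-α production, reported as pIC50.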

[3] = molecular target: T3, Inhibitor of nuclear factor kappa-B kinase subunit epsilon (Homo sapiens, UniProt Q14164); test: Inhibition of IKK-epsilon
T3 sequence (Q14164 whole entry): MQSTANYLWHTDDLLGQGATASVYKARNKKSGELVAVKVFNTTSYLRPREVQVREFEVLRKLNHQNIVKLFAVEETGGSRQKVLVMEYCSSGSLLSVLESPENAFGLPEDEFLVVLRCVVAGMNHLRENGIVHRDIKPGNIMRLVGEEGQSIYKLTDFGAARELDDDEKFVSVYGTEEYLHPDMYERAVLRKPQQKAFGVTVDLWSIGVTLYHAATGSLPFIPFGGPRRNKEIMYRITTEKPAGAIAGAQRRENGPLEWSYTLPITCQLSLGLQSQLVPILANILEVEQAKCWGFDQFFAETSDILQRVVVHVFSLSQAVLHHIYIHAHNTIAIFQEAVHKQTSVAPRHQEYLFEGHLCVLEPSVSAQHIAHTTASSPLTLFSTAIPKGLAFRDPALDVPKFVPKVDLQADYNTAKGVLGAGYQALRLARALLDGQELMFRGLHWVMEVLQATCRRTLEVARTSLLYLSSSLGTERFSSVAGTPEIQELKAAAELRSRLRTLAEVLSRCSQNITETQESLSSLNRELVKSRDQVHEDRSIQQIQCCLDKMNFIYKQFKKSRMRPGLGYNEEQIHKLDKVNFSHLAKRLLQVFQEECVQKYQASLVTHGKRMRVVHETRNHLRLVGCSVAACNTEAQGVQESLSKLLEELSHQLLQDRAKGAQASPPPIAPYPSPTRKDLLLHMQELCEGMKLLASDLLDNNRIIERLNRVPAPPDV

[4] = molecular target: T4, Serine/threonine-protein kinase TBK1 (Homo sapiens, UniProt Q9UHD2); test: Inhibition of TBK-1
T4 sequence (Q9UHD2 whole entry): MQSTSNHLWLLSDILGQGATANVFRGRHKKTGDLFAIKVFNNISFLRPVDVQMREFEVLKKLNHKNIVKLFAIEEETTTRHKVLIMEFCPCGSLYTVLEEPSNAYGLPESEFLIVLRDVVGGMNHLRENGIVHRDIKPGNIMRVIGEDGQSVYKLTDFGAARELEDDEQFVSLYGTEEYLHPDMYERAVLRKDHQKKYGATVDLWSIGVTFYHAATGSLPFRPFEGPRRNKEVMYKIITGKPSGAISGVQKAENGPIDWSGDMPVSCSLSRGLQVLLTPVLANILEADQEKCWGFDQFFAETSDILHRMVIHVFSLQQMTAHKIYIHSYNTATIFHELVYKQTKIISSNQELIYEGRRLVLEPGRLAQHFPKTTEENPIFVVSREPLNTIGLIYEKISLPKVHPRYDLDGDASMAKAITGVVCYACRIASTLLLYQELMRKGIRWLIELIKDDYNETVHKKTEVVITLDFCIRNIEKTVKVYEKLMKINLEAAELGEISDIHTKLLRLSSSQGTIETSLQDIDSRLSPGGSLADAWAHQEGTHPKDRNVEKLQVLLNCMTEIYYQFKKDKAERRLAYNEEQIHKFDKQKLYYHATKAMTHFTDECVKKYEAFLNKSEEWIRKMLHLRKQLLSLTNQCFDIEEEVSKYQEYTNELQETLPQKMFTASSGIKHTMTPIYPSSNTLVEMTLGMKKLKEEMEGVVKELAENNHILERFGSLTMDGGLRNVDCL

[5] = molecular target: Macrophage colony-stimulating factor 1 receptor (Homo sapiens, UniProt P07333); test: Inhibition of c-FMS
Chain of Macrophage colony-stimulating factor 1 receptor (P07333 whole entry): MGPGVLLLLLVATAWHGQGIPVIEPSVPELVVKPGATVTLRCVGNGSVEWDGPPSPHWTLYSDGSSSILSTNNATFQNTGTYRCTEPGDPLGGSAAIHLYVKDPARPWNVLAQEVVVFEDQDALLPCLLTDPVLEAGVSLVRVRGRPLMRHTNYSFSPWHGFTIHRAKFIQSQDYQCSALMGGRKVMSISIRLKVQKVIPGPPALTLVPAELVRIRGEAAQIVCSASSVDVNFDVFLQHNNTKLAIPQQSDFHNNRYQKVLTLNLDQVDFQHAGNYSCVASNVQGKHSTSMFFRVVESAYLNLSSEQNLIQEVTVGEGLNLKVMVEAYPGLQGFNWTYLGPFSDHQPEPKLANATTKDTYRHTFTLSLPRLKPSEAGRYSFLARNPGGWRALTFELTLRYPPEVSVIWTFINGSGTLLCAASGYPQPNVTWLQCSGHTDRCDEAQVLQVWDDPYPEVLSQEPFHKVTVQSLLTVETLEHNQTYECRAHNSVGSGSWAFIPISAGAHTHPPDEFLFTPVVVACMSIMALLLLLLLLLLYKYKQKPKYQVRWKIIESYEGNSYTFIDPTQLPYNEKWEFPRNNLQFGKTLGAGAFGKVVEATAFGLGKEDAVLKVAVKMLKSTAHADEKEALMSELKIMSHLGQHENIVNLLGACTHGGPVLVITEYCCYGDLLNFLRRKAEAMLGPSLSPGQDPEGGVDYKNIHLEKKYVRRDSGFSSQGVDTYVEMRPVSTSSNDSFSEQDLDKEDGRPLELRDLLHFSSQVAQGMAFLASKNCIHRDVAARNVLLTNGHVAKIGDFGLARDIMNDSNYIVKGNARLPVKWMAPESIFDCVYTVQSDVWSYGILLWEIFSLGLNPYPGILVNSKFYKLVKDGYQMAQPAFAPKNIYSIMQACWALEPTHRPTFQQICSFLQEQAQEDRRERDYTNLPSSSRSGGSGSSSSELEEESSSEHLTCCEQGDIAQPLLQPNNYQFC

[6] = molecular target: Tyrosine-protein kinase BTK (Homo sapiens, UniProt Q06187); test: Inhibition of BTK
Chain of Tyrosine-protein kinase BTK (Q06187 whole entry): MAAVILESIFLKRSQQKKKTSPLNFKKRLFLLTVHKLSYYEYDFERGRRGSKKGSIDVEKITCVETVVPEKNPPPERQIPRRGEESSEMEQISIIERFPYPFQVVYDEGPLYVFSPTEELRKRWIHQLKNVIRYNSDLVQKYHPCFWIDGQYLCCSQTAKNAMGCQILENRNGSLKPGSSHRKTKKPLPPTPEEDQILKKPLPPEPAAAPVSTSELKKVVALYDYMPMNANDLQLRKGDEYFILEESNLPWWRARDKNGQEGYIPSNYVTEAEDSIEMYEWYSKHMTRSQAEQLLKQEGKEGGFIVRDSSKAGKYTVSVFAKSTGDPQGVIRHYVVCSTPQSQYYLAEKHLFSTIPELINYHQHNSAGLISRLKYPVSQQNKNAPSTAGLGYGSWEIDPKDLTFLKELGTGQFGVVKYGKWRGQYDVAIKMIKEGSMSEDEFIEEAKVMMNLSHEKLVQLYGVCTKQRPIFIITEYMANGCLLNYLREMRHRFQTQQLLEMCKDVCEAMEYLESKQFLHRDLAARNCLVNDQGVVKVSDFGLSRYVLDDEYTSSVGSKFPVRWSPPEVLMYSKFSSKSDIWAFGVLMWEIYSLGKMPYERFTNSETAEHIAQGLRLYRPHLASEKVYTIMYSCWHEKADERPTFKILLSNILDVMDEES

[7] = Aqueous solubility of the compound; format: physicochemical
serum albumin = serum albumin (Homo sapiens, UniProt P02768); test: Binding affinity to human serum albumin; format: ADME; conditions: read-out: PB
Chain of serum albumin (P02768 whole entry): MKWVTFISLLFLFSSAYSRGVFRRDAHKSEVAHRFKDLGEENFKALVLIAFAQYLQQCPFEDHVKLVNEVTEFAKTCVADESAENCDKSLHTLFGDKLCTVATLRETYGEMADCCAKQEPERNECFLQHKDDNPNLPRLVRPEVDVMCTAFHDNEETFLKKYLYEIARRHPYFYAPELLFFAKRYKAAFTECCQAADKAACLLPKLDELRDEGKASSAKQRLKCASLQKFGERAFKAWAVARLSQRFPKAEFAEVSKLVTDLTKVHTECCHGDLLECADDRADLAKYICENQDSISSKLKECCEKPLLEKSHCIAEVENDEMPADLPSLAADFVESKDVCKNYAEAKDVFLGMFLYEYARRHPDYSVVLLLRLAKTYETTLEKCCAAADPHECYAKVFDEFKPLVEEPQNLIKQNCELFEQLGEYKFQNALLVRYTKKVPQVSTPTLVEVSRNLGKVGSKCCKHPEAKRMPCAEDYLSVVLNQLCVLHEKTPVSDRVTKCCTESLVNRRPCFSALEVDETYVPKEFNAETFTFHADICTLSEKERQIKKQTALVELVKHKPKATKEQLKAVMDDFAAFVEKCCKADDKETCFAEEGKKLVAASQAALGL

[8] = Oral bioavailability in rat; format: ADME, organism-based; conditions: in vivo

pIC50 [1]	pIC50 [2]	SMILES	other results
5.60		NC(=O)c1cc(Br)cc2c3c([nH]c12)CCCC3	
< 4.80		O=C(O)c1cc(-c2ccccc2)cc2cc[nH]c12	
5.80	5.00	NC(=O)c1cc(-c2ccccc2)cc2cc[nH]c12	
5.80	5.00	N#Cc1cccc(-c2cc(C(N)=O)c3[nH]ccc3c2)c1	
6.30	5.40	CS(=O)(=O)Nc1ccc(-c2cc(C(N)=O)c3[nH]ccc3c2)cc1	
5.20	< 4.80	NC(=O)c1cc(-c2ccccc2Cl)cc2cc[nH]c12	
6.10	5.30	NC(=O)c1cc(-c2cccc(Cl)c2)cc2cc[nH]c12	
6.50	5.20	NC(=O)c1cc(-c2ccc(Cl)cc2)cc2cc[nH]c12	
5.60	4.80	NC(=O)c1cc(-c2cccc(CO)c2)cc2cc[nH]c12	
5.90	4.80	NC(=O)c1cc(-c2ccc(CO)cc2)cc2cc[nH]c12	
5.80	4.90	COc1ccncc1-c1cc(C(N)=O)c2[nH]ccc2c1	
6.30	5.40	NC(=O)c1cc(-c2cc3ccccc3o2)cc2cc[nH]c12	
6.80	5.80	NC(=O)c1cc(-c2ccccc2)cc2c(C3CCCNC3)c[nH]c12 (centres undefined)	pIC50 (PBMC): 6.20; pIC50 [3]: < 5.50; pIC50 [4]: < 5.50; pIC50 [5]: 5.80; pIC50 [6]: 5.90; solubility [7]: 136 µg/mL (≈ 426 µM); fraction unbound (serum albumin): 0.09; bioavailability [8]: 22%
6.30	5.00	NC(=O)c1cc(-c2ccccc2)cc2c(C3CCNCC3)c[nH]c12	
7.70	5.50	CC(C)S(=O)(=O)N1CCC(c2c[nH]c3c(C(N)=O)cc(-c4ccccc4)cc23)CC1	
7.60	5.70	CCS(=O)(=O)N1CCC(c2c[nH]c3c(C(N)=O)cc(-c4ccccc4)cc23)CC1	
6.40	5.10	NC(=O)c1cc(-c2ccccc2)cc2c(C3CCN(S(=O)(=O)c4ccc(Cl)cc4)CC3)c[nH]c12	
8.10		CCc1ccc(-c2cc(C(N)=O)c(NC(N)=O)s2)cc1	
< 4.80		CN(C)C(=O)c1cc(-c2ccccc2)cc2cc[nH]c12	
5.30	4.80	NC(=O)c1cc(-c2cncnc2)cc2cc[nH]c12	
